An excerpt weighted towards active compounds, which were near 3.4% of everything screened.
VIM-2 inh: VIM-2 metallo-beta-lactamase inhibitors, primary screen, biochemical, epi-absorbance readout, Pseudomonas aeruginosa enzyme | purified VIM-2, nitrocefin hydrolysis, epi-absorbance fluorescence | inhibition, % at 5.6 µM | actives 0.89% (n = 290,000);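 active = inhibition above the mean of all tested compounds plus 3 SD, cutoff set per screening run, cut at about 7.5% in these data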;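 also: red hydrolysis product quenches plate fluorescence so inhibitors raise well fluorescence; 0% = enzyme with DMSO and 100% = DMSO without enzyme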
MEKK2 mut-MEK5: MEK5 binding signal on mutant MEKK2 PB1, primary screen, biochemical, multiplex bead flow cytometry, Alexa488-MEK5; Alexa488-MEK5 binding to MEKK2 mutant; percent response, % at 10 µM; actives 0.35% (n = 290,000); in the data active = percent response above about 24%, passing the limit was not always enough
MEKK3 PB1 HTS: modulators of MEKK3-MEK5 PB1 binding, primary screen, biochemical, wildtype MEKK3, multiplex bead flow cytometry, Alexa488-MEK5 | Mitogen-activated protein kinase kinase kinase 3 (Homo sapiens), Q99759 | bead-based flow cytometry, Alexa488-MEK5 binding to MEKK3; actives lie on both sides; 0 = blocked by unlabeled MEK5, 100 = vehicle | binding response (% of control), % at 10 µM | actives 1.4% (n = 290,000);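 active = binding response more than 3 SD above or below the average of its plate-row segment, actives on both sides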;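 also: Alexa488 bead fluorescence after subtracting the streptavidin-only scavenger bead signal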
Target sequence (Q99759 whole entry, looked up): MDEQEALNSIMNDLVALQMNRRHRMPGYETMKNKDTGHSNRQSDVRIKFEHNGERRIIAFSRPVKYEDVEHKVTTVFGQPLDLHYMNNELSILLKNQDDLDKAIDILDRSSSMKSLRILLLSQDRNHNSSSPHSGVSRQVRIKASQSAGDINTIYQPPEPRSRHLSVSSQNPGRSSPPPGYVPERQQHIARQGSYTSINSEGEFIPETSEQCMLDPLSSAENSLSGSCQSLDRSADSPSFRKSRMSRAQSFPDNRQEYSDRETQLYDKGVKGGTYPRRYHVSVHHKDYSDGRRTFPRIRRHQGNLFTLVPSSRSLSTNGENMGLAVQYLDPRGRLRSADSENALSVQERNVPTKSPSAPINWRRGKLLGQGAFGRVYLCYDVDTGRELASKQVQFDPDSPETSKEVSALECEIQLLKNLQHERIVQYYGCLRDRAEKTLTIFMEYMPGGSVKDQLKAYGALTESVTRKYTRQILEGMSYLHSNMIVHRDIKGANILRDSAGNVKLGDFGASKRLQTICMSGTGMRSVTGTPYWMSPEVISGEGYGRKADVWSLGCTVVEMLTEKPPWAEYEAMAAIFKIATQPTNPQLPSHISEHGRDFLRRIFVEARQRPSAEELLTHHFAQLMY
MEKK2 WT-MEK5: modulators of MEK5 binding to wildtype MEKK2, primary screen, biochemical, multiplex bead flow cytometry, Alexa488-MEK5. Mitogen-activated protein kinase kinase kinase 2 (Homo sapiens), Q9Y2U5. Alexa488-MEK5 binding to MEKK2 WT; actives lie on both sides. binding response (% of control), % at 10 µM. actives 1.1% (n = 290,000). AID 1531, 2009; in the data active = binding response below about 67% or above about 130%
IMP-1 inh: IMP-1 metallo-beta-lactamase inhibitors, primary screen, biochemical, epi-absorbance readout, Pseudomonas aeruginosa enzyme. metallo-beta-lactamase IMP-1 (Pseudomonas aeruginosa). purified IMP-1, nitrocefin hydrolysis, epi-absorbance fluorescence. inhibition, % at 5.6 µM. actives 0.45% (n = 290,000). AID 1556, 2009;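 active = inhibition above the mean plus 3 SD of all compounds in the same screening run, cut at about 4.5% in these data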;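 also: 0% = IMP-1 with DMSO and 100% = DMSO wells lacking enzyme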
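System: Purified recombinant IMP-1 metallo-beta-lactamase enzyme | Measured by: Fluorescence quenching readout, ex 480/em 530 nm | Replication: Singlicate | Incubation: 15 min preincubation plus 25 min reaction at 25 °C | Evaluation: Percent inhibition from optical density relative to buffer-blank wells | Benchmarks: DMSO with and without IMP-1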
MEKK2wt confirm: modulators of MEK5 binding to wildtype MEKK2, confirmation, biochemical, single concentration, multiplex bead flow cytometry; shares compounds with MEKK3 PB1 HTS; Alexa488-MEK5 binding to MEKK2 WT; actives lie on both sides; binding response (% of control), % at 10 µM; actives 2.4% (n = 5,900); in the data active = binding response below about 16% or above about 210%; inactive = in between
MEKK2mut-MEK5: mutant MEKK2 PB1-MEK5 binding signal retest – biochemical, single concentration, multiplex bead flow cytometry, confirmation; shares compounds with MEKK3 PB1 HTS; Alexa488-MEK5 binding to MEKK2 mutant; percent response, % at 10 µM; actives 2% (n = 5,900); AID 1893, 2009; in the data active = percent response mostly above about 71%, no sharp cut-off; inactive = mostly below about 38%;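 also: higher means compound restores mutant binding toward wildtype level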
MEKK3 confirm: MEKK3 wild-type PB1 binding to MEK5, inhibitors, confirmation, biochemical, bead multiplex flow cytometry, single concentration, wildtype. shares compounds with MEKK3 PB1 HTS. Alexa488-MEK5 binding to MEKK3; stronger effect = lower value. binding response (% of control), % at 10 µM. actives 1.8% (n = 5,900). AID 1894, 2009;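 active = binding response below 72% of control, or above a set upper limit, though filed actives all read lower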;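 also: 100% = DMSO only wells and 0% = binding blocked by excess unlabeled MEK5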
Numbers without * were called inactive; · = no result shown; [ ] = dose if it differs, or a comment.

SMILES	VIM-2 inh	MEKK2 mut-MEK5	MEKK3 PB1 HTS	MEKK2 WT-MEK5	IMP-1 inh	MEKK2wt confirm	MEKK2mut-MEK5	MEKK3 confirm
CCC(C)NCCOCCOc1cc(C)c(Cl)c(C)c1 (configuration not stated)	-3	7	102	107	-4	·	·	·
CC(=O)N(C)c1ccc(N=NC2C(=O)N(C(N)=S)N=C2C)cc1 (configuration not stated)	2	12	110	112	-4	·	·	·
COc1ccc(S(=O)(=O)NCc2ccc3c(c2)cc(C)n3C)cc1	-1	1	93	85	-3	·	·	·
Cn1c(=O)[nH]c(=O)c2c1nc(SCC(=O)O)n2Cc1ccccc1	-3	27*	102	105	-4	106	4	104
O=C(c1ccc(F)cc1)N1CCN2C(=O)c3ccccc3C12c1ccccc1 (configuration not stated)	-1	-38	60*[inhibitor]	66	-1	103	-2	101
CC(C)N(Cc1ccccc1)C(=O)CC(=O)N(Cc1ccccc1)C(C)C	-1	6	102	104	-3	·	·	·
CCOc1cc(N2CCOCC2)c(OCC)cc1NC(=O)CC12CC3CC(CC(C3)C1)C2	-1	8	107	111	-4	·	·	·
O=c1c(Cl)c(Nc2cccc(Cl)c2)cnn1-c1nc2ccccc2s1	-3	-3	98	91	-3	·	·	·
Cc1cc(NC(=O)CSc2nnc(Cc3ccccc3)n2C)no1	0	5	106	109	-1	·	·	·
Cc1[nH]c2ccccc2c1/C=N/NC(=O)c1cccs1	-3	128*	98	88	-1	104	2	98
CC1CCN(CCCNC(=O)CCCNC(=O)Cn2cnc3sc4c(c3c2=O)CCCC4)CC1	-2	-2	89	98	-1	·	·	·
COCCCNCCCCOc1ccc(Br)cc1Cl	-4	-1	97	98	0	·	·	·
COc1ccc(C(=O)N/N=C(\C)c2ccc3c(c2)C2C=CCC2C(c2ccccc2)N3)cc1 (configuration not stated)	-4	-3	91	91	-1	·	·	·
CCC(C)N1C(=O)/C(=C/c2c(NCCCOC(C)C)nc3c(C)cccn3c2=O)SC1=S (configuration not stated)	0	123*	32*[inhibitor]	·	-1	59	-22	74
CS(=O)(=O)N1N=C(c2ccc(Cl)cc2)CC1c1cccs1 (configuration not stated)	0	1	101	100	-2	·	·	·
COc1ccc(NC(=S)N2CCc3ccccc3C2)cc1OC	-4	-7	86	94	-2	·	·	·
COc1ccc(-c2cc(Cl)cc3c(=O)c4ccccc4n(C)c23)cc1F	7	-6	94	66*[inhibitor]	-2	75	-16	96
COc1ccccc1NC(=S)N1CCOCC1	-1	0	73*[inhibitor]	99	-4	100	1	104
CCCCc1c(O)nc(SCC(=O)O)[nH]c1=O	-2	-13	100	85	-1	·	·	·
Cc1ccccc1NC(=O)OCc1cn(-c2ccc(Cl)cc2)nn1	-5	1	97	94	1	·	·	·
O=C(CSc1nc2ccccc2c(=O)n1-c1ccccc1)N1CCc2ccccc2C1	-4	-3	88	84	-1	·	·	·
CC(C)N(CCNCC(O)COc1ccc(C(C)(C)c2ccccc2)cc1)C(C)C (configuration not stated)	-3	29	109	172*	-2	146	33	105
Cc1ccc(C(=O)O/N=C(\N)c2ccc(Br)cc2)cc1C	0	-15	2.0*[inhibitor]	1.0*[inhibitor]	2	102	6	102
O=C(CCC1COc2ccccc2O1)NC1CCCCC1 (configuration not stated)	-2	9	101	103	-3	·	·	·
CCN(CC)c1ccc(C=Nc2ccccc2C)c(O)c1	-3	0	140*	104	-3	89	-6	98
SMILES	VIM-2 inh	MEKK2 mut-MEK5	MEKK3 PB1 HTS	MEKK2 WT-MEK5	IMP-1 inh	MEKK2wt confirm	MEKK2mut-MEK5	MEKK3 confirm
Cc1ccc(NC(=O)CC2SC(=NCC3CCCO3)NC2=O)cc1Cl (configuration not stated)	-3	-1	139*	101	0	96	-6	102
COCCN1CCC(CNCc2cn(-c3cc(C)ccc3C)nc2-c2ccccc2)C1 (configuration not stated)	-6	9	107	163*	-4	173	41	111
CSc1scc2c1-c1nc(SCC(=O)C(C)(C)C)ncc1CC2	2	-34	66*[inhibitor]	68	9.8*	102	1	105
COc1ccccc1NS(=O)(=O)c1cc(NC(=O)CCC(=O)c2cccs2)ccc1Cl	-4	0	147*	108	0	99	-6	97
COc1cccc(C(=O)CN2CCN(S(=O)(=O)c3cccc([N+](=O)[O-])c3)CC2)c1	-5	0	125	107	-5	·	·	·
COc1ccc2c(CSc3nc4nc(C)cc(C)n4n3)cc(=O)oc2c1	2	6	122*	123	3	97	-3	100
CC(C)c1ccc(NC(=O)C(c2ccccc2)N(C)C(=O)c2cnccn2)cc1 (configuration not stated)	-1	-11	93	95	-1	·	·	·
Cc1cc(NC(=O)c2cc(C)on2)n(-c2ccccc2)n1	-3	-4	74*[inhibitor]	79	-2	98	3	97
O=C(Cc1ccc([N+](=O)[O-])cc1)NCc1ccccc1Cl	-1	1	146*	108	-2	98	-4	102

Compound activity deposited in PubChem BioAssay by several laboratories.
